# Experimental data as given in PubChem BioAssay.
# Active and inactive are the calls of the source.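 Rule for the calls, unless noted: active = GFP response above 150% of the DMSO level; inconclusive = fewer than 70 events counted for a yeast strain; inactive = the rest.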
# Tests used:
# [1] = hit retest on RPL19A-GFP reporter strain – cell-based, S. cerevisiae, flow cytometry, cherry picks, mother/daughter gates, confirmation (AID 2270;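 active = GFP response below 50% of the DMSO control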); conditions: 3 h, at 10 µM, stronger effect = lower value, 100 = same GFP as DMSO wells
# [2] = yeast TOR pathway reporter LAP4-GFP change – cell-based, cherry picks, flow cytometry, mother/daughter gates, confirmation (AID 2271;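 active = GFP response above 150% of the DMSO control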;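 note: ratio of sample to DMSO plate mean so 100% equals DMSO level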); conditions: S. cerevisiae LAP4-GFP strain, 3 h, at 10 µM, stronger effect = higher value, 100 means same as DMSO control
# How it was run: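 System – GFP-fusion yeast strain · Amount – 0.2 OD600 cells · Buffer or medium – SC growth medium · Dosing – single test-compound dose, 10 µM final · Schedule – 3 h treatment at 30 °C with rotation · Detection – GFP by flow cytometry · Read-out – per-gate (all, mother, daughter) GFP response vs DMSO · Benchmarks – positive rapamycin (400 ng/mL), negative DMSO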
# [3] = TOR pathway reporter MEP2-GFP, retest of hits – S. cerevisiae, flow cytometry GFP, cherry picks, confirmation (AID 2272;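 active = GFP response above 150% of the DMSO control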;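 note: ratio of well signal to plate DMSO mean so 100% equals DMSO level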); conditions: S. cerevisiae MEP2-GFP strain, 3 h, at 10 µM, stronger effect = higher value
# [4] = yeast AGP1-GFP fluorescence change, single-dose – cell-based, flow cytometry, S. cerevisiae, cherry picks, confirmation (AID 2273);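 note: median GFP channel fluorescence over the whole cell population gate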; conditions: S. cerevisiae AGP1-GFP strain, 3 h, at 10 µM
# [5] = TOR pathway CIT2 reporter hit retest – S. cerevisiae, GFP fusion, cherry picks, mother/daughter gates, confirmation (AID 2274); conditions: S. cerevisiae CIT2-GFP strain, flow cytometry, 3 h, at 10 µM, stronger effect = higher value
# [6] = measured here: daughter cell gate
# [7] = measured here: mother cell gate
# [8] = measured here: daughter cell gate response
# [9] = measured here: mother cell gate response
SMILES,GFP response vs DMSO [1],"GFP response vs DMSO [1, 6] [%]","GFP response vs DMSO [1, 7] [%]",GFP response relative to DMSO [2],"GFP response relative to DMSO [2, 8] [%]","GFP response relative to DMSO [2, 9] [%]",GFP response vs DMSO [3],"GFP response, % of DMSO [4]","GFP response, % of DMSO [5]","GFP response, % of DMSO [5, 6] [%]","GFP response, % of DMSO [5, 7] [%]"
CCOC(=O)C1(Cc2ccccc2Cl)CCN(C(=O)CCn2ccnc2C)CC1,96.6% (inactive),97.3,97.2,101% (inactive),104,99.5,99.5% (inactive),100% (inactive),97.8% (inactive),98.3,98
Cc1cccc(NC(=O)/C(C#N)=C/c2ccccc2Cl)n1,91.2% (inactive),91,86.6,147% (inactive),133,145,153% (inactive),109% (inactive),112% (inactive),117,103
CCN(CC)c1ccc(/C=C/c2cccc[n+]2C)c(OC)c1,103% (inactive),103,105,113% (inactive),113,116,137% (inactive),104% (inactive),112% (inactive),113,111
c1ccc(-c2n[nH]c3ccccc23)cc1,98.4% (inactive),97.1,97.6,101% (inactive),101,98.3,96.2% (inactive),92.1% (inactive),96.9% (inactive),97.2,97.3
COCCNC(=O)c1ccc(Cl)c(Cl)c1,97.2% (inactive),95.6,95.3,102% (inactive),101,96.1,100% (inactive),100% (inactive),105% (inactive),103,93.8
Cc1c(Br)cc(C(=O)O)c(C)c1C,94.4% (inactive),94.7,88,101% (inactive),101,102,94.7% (inactive),97.1% (inactive),97.3% (inactive),95.6,99.3
C(=N\Nc1nc(-c2cccnc2)nc2ccccc12)/c1ccccc1,101% (inactive),101,102,99.2% (inactive),99.2,98.3,102% (inactive),95.6% (inactive),104% (inactive),105,103
Cc1ccc(C(=O)/C=C/C(=O)c2ccc(C)cc2)cc1,103% (inactive),104,97.7,195% (active),190,201,101% (inactive),111% (inactive),95.9% (inactive),100,84.8
Cc1cccc(C(=O)NNC(=S)NC(=O)c2ccccc2)c1,107% (inactive),110,105,122% (inactive),117,128,109% (inactive),102% (inactive),105% (inactive),116,99.7
CCOC(=O)C1=C(Cc2ccc(Cl)cc2)C(=O)c2ccccc2C1=O,99.1% (inactive),98.5,98.1,112% (inactive),107,111,104% (inactive),97.3% (inactive),99.3% (inactive),102,94.5
CCN(CC)CCCN(Cc1cc2cc3c(cc2[nH]c1=O)OCO3)C(=S)Nc1ccccc1,87.4% (inactive),74.2,80.4,135% (inactive),104,131,139% (inactive),133% (inactive),126% (inactive),103,120
CCCc1[nH]nc2c1C(c1ccc(OC)cc1OC)C(C#N)=C(N)O2 (configuration not stated),99.8% (inactive),99.9,99.8,92.8% (inactive),91.2,95.1,105% (inactive),90.4% (inactive),94% (inactive),89.9,91.4
COc1ccc(-c2cc(=O)n(-c3nc4ccccc4[nH]3)[nH]2)cc1,98.6% (inactive),101,99.3,117% (inactive),119,113,103% (inactive),98% (inactive),95.9% (inactive),97.4,94.4
O=C(c1ccccc1)c1ccccc1N1C(=O)C=CC1=O,90.5% (inactive),61.6,81.2,266% (active),156,263,156% (inactive),129% (inactive),86% (inactive),95.2,71.8
CSC(SC)=C(C#N)C(=O)c1ccccc1,102% (inactive),98.6,99.8,128% (inactive),117,129,103% (inactive),96.3% (inactive),93% (inactive),92,93.2
COc1ccccc1C(=O)NNC(=O)C(=O)Nc1cccc(Cl)c1C,106% (inactive),111,101,112% (inactive),118,109,116% (inactive),109% (inactive),119% (inactive),122,113
COc1ccc(N=Cc2nc(-c3ccccc3)oc2OC(=O)c2ccccc2)cc1,101% (inactive),101,101,108% (inactive),104,111,94.4% (inactive),98.1% (inactive),93.4% (inactive),92.1,91.8
NC(=O)COc1ccc(C(=O)/C=C2/C(=O)Nc3ccccc32)cc1,94% (inactive),93.4,81,95.4% (inactive),91.2,96.1,94.1% (inactive),107% (inactive),101% (inactive),103,101
Cc1ccc(S(=O)(=O)Cc2cc(F)c([N+](=O)[O-])cc2[N+](=O)[O-])cc1,74.2% (inactive),88.4,62.6,251% (active),146,223,127% (inactive),105% (inactive),89.7% (inactive),84.1,72.8
Cc1onc(-c2ccccc2)c1C(=O)NC(=S)NNC(=O)c1ccco1,101% (inactive),101,102,102% (inactive),104,103,102% (inactive),98.1% (inactive),104% (inactive),106,99.7
Cc1ccc(CN2CCSc3sccc3C2=O)cc1,84.4% (inactive),83.1,85.5,142% (inactive),130,145,96.8% (inactive),97.1% (inactive),75.5% (inactive),72.1,76
CCOC(=O)C1CCCN(c2nc3c(C)cccn3c(=O)c2/C=C(\C#N)C(=O)NCc2ccco2)C1 (configuration not stated),102% (inactive),101,101,101% (inactive),102,99.5,114% (inactive),95.2% (inactive),104% (inactive),104,100
COc1ccc(CCNC2=C(Cl)C(=O)N(CCc3ccccc3)C2=O)cc1OC,101% (inactive),102,102,103% (inactive),105,103,102% (inactive),97.4% (inactive),107% (inactive),99.7,103
COc1cccc(C(=O)Nc2ccc(NC(=O)c3cc4ccccc4o3)c(OC)c2)c1,100% (inactive),98.1,103,89% (inactive),92.5,89,102% (inactive),95% (inactive),108% (inactive),105,111
CN(C)CCCNc1cc(C(C)(C)C)nc2c(-c3ccc(Cl)cc3)cnn12,93.6% (inactive),89,94.2,116% (inactive),107,118,114% (inactive),107% (inactive),93.1% (inactive),94,92.6
Cc1ccc(C)c(N2CCN(C(=O)c3ccccc3Br)CC2)c1,105% (inactive),102,99.5,101% (inactive),101,100,109% (inactive),98.8% (inactive),106% (inactive),103,105
O=C(Nc1ccccc1C(F)(F)F)c1cc(-c2ccc(O)cc2)on1,98.8% (inactive),97,99.2,108% (inactive),102,108,102% (inactive),94% (inactive),101% (inactive),98.3,98
